Test results published in ChEMBL document CHEMBL2412985, “Peroxisome proliferator-activated receptor delta antagonists inhibit hepatitis C virus RNA replication” (Bioorg Med Chem Lett, 2013).
Calls of active or inactive are those of the source. No cut-off for these calls is given here.

Assays:
Hepatitis C virus = test: Antiviral activity against HCV infected in […] OR6 cells assessed as inhibition of viral RNA replication after 72 hrs by luciferase reporter gene assay; assay type: functional, Hepacivirus hominis; conditions: for EC50: OR6, 72 h, read-out: ED50 (the source's name)
Outline: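 OR6 cells carry genome-length HCV RNA with a Renilla luciferase reporter. Cells were plated at 2 × 10⁴ per well, at least in triplicate, and cultured 24 h. They were then exposed to compound for 72 h, lysed in Renilla lysis reagent, and luciferase activity was read. The top test concentration was set from prior WST-1 viability at about 80% relative activity.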

[1] = biological target: T1, Peroxisome proliferator-activated receptor alpha (Homo sapiens) (UniProt Q07869); test: Antagonist activity at human PPARalpha assessed as effect on TIPP-703-induced activity at 10 uM
T1 sequence (whole entry): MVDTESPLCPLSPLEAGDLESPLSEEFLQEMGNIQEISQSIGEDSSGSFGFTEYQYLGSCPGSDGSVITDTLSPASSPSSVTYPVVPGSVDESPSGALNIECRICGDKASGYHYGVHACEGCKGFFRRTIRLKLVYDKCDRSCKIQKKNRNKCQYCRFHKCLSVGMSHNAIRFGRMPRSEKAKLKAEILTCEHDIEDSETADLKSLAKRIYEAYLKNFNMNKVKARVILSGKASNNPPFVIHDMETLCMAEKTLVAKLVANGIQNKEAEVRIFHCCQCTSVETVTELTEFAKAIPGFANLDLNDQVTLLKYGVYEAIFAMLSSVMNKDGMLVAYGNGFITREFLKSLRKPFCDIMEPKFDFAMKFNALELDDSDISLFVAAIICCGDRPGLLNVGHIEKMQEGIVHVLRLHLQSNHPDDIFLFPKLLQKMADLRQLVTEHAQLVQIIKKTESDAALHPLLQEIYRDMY
Outline: (§1)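 Antagonism was measured against stimulation by the hPPAR-pan agonist, with test compound co-applied and the result expressed as % inhibition.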

[2] = Cytotoxicity against […] OR6 cells after 72 hrs by WST1 assay; assay type: cell-based
Outline: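 OR6 cells were seeded at 1 × 10³ per well in triplicate and treated at three or four concentrations for 72 h. Viability was read by WST-1 proliferation assay, and CC₅₀ was determined.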

[3] = biological target: T2, Peroxisome proliferator-activated receptor delta (Homo sapiens, UniProt Q03181); test: Antagonist activity at human PPARdelta assessed as effect on TIPP-703-induced activity; outline: as §1
T2 sequence (Q03181 whole entry): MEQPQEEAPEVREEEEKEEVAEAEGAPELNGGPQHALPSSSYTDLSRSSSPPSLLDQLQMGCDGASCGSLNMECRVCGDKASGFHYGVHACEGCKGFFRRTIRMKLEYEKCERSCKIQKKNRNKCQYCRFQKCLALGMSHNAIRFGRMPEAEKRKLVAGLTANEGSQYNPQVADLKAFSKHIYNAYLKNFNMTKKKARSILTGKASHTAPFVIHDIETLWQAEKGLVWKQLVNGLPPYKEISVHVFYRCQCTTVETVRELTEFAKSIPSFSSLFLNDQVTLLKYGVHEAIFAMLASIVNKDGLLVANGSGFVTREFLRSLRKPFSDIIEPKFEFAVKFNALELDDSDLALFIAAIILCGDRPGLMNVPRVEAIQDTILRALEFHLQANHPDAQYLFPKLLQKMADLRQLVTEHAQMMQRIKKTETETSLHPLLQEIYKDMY

[4] = Selectivity index, ratio of CC50 for […] OR6 cells to ED50 for HCV
Outline: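 SI was calculated as CC₅₀ (WST-1 viability of OR6 cells, 72 h) divided by EC₅₀ (HCV replicon Renilla luciferase inhibition, 72 h).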

[5] = biological target: T3, Peroxisome proliferator-activated receptor delta (Homo sapiens) (UniProt Q03181); test: Antagonist activity at human PPARdelta assessed as effect on TIPP-703-induced activity at 10 uM
T3 sequence (whole entry): T2 sequence (Q03181 whole entry)
Outline: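 Antagonism measured as % inhibition of hPPARδ activity stimulated by a co-added hPPAR pan-agonist held at a fixed level of […].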

Homo sapiens = species: Homo sapiens; test: Selectivity ratio of human PPARdelta to human PPARalpha

| Compound | EC50 (Hepatitis C virus) | inhibition [1] | CC50 at 72 h [2] | IC50 ([3]; read-out: IC50) | Selectivity Index [4] | ED50 (Hepatitis C virus; Hepacivirus hominis) | IC50 [3] | other results |
| --- | --- | --- | --- | --- | --- | --- | --- | --- |
| CCOc1ccc(-c2ccc(C(=O)O)cc2C)cc1CNC(=O)c1ccc(C(F)(F)F)cc1F | 0.39 µM | 49.5% | 3.9 µM | 0.028 µM | 10 | – | – | – |
| NC(=O)c1ncn([C@@H]2O[C@H](CO)[C@@H](O)[C@H]2O)n1 [RIBAVIRIN] | 5.6 µM | – | 100 µM | – | 18 | – | – | inhibition [5]: inactive |
| CCCCOc1ccc(-c2ccc(C(=O)O)cc2C)cc1CNC(=O)c1ccc(C(F)(F)F)cc1 | 0.22 µM | 12.6% | 2.5 µM | 0.019 µM | 11 | – | – | inhibition (Hepatitis C virus; Hepacivirus hominis): Dose-dependent effect; Selectivity ratio (Homo sapiens): 1000 |
| O=C(Nc1ccncc1)c1cc([N+](=O)[O-])ccc1Cl | 4.9 µM | 31.8% | 2.7 µM | > 10 µM | 0.55 | – | – | – |
| CCCOc1ccc(-c2ccc(C(=O)O)cc2C)cc1CNC(=O)c1ccc(C(F)(F)F)cc1F | 0.22 µM | 49.5% | 2.2 µM | 0.029 µM | 11 | – | – | – |
| CCCCOc1ccc(-c2ccc(C(=O)O)cn2)cc1CNC(=O)c1ccc(C(F)(F)F)cc1 | – | – | – | – | – | inactive | Not Active | – |
| CCCCOc1ccc(-c2ccc(C(=O)O)cc2Cl)cc1CNC(=O)c1ccc(C(F)(F)F)cc1 | 1.8 µM | 30.7% | 3.2 µM | 0.013 µM | 1.8 | – | – | – |
| CCCCOc1ccc(-c2cc(C(=O)O)ccc2C)cc1CNC(=O)c1ccc(C(F)(F)F)cc1 | – | – | – | – | – | inactive | Not Active | – |
| CCCCOc1ccc(-c2ccc(C(=O)O)cc2F)cc1CNC(=O)c1ccc(C(F)(F)F)cc1 | 3.9 µM | 25.4% | 8.1 µM | 0.1 µM | 2.1 | – | – | – |
| CCCCOc1ccc(-c2ccc(C(=O)O)nc2)cc1CNC(=O)c1ccc(C(F)(F)F)cc1 | – | – | – | – | – | inactive | Not Active | – |
| COC(=O)c1sccc1S(=O)(=O)Nc1ccc(Nc2ccccc2)cc1OC | – | – | – | – | – | – | – | Activity (Hepatitis C virus; Hepacivirus hominis): inactive |
| CCCCCOc1ccc(-c2ccc(C(=O)O)cc2C)cc1CNC(=O)c1ccc(C(F)(F)F)cc1F | 0.53 µM | 23.3% | 2.7 µM | 0.092 µM | 5 | – | – | – |
| CCCCOc1ccc(-c2ccc(C(=O)O)o2)cc1CNC(=O)c1ccc(C(F)(F)F)cc1 | – | – | – | – | – | inactive | Not Active | – |
| CCCCOc1ccc(-c2ccc(C)c(C(=O)O)c2)cc1CNC(=O)c1ccc(C(F)(F)F)cc1 | – | – | – | – | – | inactive | Not Active | – |
